According to ChEMBL document CHEMBL1145806, “Discovery and structural modification of inhibitors of methionine aminopeptidases from Escherichia coli and Saccharomyces cerevisiae” (J Med Chem, 2003):
Converted amounts (≈) assume the structure as drawn.

Experiments:
[1] = target: T1, Methionine aminopeptidase (Escherichia coli K-12, UniProt P0AE18); assay: Inhibitory activity against Methionine aminopeptidase 1 from Escherichia coli
T1 sequence (P0AE18 whole entry): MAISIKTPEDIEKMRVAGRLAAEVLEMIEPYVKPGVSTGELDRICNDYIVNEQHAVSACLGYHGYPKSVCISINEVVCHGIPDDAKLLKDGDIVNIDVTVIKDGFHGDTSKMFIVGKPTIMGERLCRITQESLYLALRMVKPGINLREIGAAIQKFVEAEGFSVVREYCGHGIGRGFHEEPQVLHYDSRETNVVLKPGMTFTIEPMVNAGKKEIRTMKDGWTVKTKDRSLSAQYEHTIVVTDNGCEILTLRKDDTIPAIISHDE
Procedure, shortened: (§1)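 Co(II)-activated enzyme: preincubated 30 min in 25 mM HEPES pH 7.5, 150 mM KCl, 15 mM methionine, 500 μM CoCl2. Chromogenic assay in 50 mM MOPS pH 7.0 with 1 mM DTNB and 100 μM thiopeptolide Met-S-Gly-Phe-OH. Final enzyme was 150 nM for EcMetAP1 and 330 nM for ScMetAP1. Hydrolysis read at 412 nm for 60 s. IC50 from inhibitor dilutions, […].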

[2] = target: T2, Methionine aminopeptidase 1 (Saccharomyces cerevisiae S288c, UniProt Q01662); assay: Inhibitory activity against type I methionine aminopeptidase from Saccharomyces cerevisiae; procedure, shortened: as §1
T2 sequence (Q01662 whole entry): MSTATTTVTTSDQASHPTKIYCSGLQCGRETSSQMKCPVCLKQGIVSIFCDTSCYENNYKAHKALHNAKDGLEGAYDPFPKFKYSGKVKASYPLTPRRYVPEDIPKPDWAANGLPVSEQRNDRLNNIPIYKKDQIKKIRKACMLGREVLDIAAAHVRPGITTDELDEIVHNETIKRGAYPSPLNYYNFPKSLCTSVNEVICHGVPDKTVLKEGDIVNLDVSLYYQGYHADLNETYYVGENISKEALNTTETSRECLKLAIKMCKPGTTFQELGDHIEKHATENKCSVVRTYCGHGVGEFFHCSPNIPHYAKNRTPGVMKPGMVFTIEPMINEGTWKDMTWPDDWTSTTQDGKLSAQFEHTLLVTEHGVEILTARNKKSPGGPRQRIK

Escherichia coli [3] = assay: Selectivity of inhibitory activity of Methionine aminopeptidase 1 from Escherichia coli to Methionine aminopeptidase 1 from Saccharomyces cerevisiae
Pseudomonas aeruginosa = assay: Antibacterial activity against Pseudomonas aeruginosa ATCC 27853 was determined after 24 hr; type: functional; settings: ATCC 27853, 24 h
Escherichia coli [4] = assay: Antibacterial activity against enteropathogenic Escherichia coli ATCC 25922 was determined after 24 hr; type: functional; settings: ATCC 25922, 24 h
Staphylococcus aureus = assay: Antibacterial activity against Staphylococcus aureus ATCC 25923 was determined after 24 hr; type: functional; settings: ATCC 25923, 24 h

`CC(C)=CCC(=O)Nc1cccnc1C(=O)Nc1nccs1` was tested, and the IC50 [1] was 0.24 µM, the IC50 [2] was 0.14 µM and the Ratio (Escherichia coli [3]) was 1.71.

`CCCC[C@@H](N)[C@H](O)C(=O)N[C@@H](C)C(=O)N[C@@H](CC(C)C)C(=O)OC` was tested, and the IC50 [1] was 22.9 µM and the IC50 [2] was 95.1 µM.

`O=C(Nc1nccs1)c1ccccn1` showed an MIC (Pseudomonas aeruginosa) of 250 mg/L (≈ 1220 µM), an IC50 [1] of 5 µM and an MIC (Escherichia coli [4]) of 12.5 mg/L (≈ 60.9 µM). For the same compound, the MIC (Staphylococcus aureus) was 2 mg/L (≈ 9.74 µM), the IC50 [2] was 7 µM and the Ratio (Escherichia coli [3]) was 0.71.

Work on `CCC(=O)Nc1cccnc1C(=O)Nc1nccs1` yielded an IC50 [1] of 0.26 µM, an IC50 [2] of 0.35 µM and a Ratio (Escherichia coli [3]) of 0.74.

For `CC(C)COC(=O)Nc1cccnc1C(=O)Nc1nccs1`, the IC50 [1] was 1.92 µM, the IC50 [2] was 53.7 µM and the Ratio (Escherichia coli [3]) was 0.036.

With `CC(C)=CC(=O)Oc1cccnc1C(=O)Nc1nccs1` the IC50 [1] was 2.6 µM, the IC50 [2] was 0.49 µM and the Ratio (Escherichia coli [3]) was 5.3.

`C=CCC(=O)Nc1cccnc1C(=O)Nc1nccs1` gave an MIC (Pseudomonas aeruginosa) of 500 mg/L (≈ 1730 µM), an IC50 [1] of 0.13 µM and an MIC (Escherichia coli [4]) of 125 mg/L (≈ 434 µM). The MIC (Staphylococcus aureus) was 62.5 mg/L (≈ 217 µM), the IC50 [2] was 0.38 µM and the Ratio (Escherichia coli [3]) was 0.34.

`O=CNc1cccnc1C(=O)Nc1nccs1` gave an MIC (Pseudomonas aeruginosa) of 500 mg/L (≈ 2010 µM), an IC50 [1] of 0.33 µM and an MIC (Escherichia coli [4]) of 125 mg/L (≈ 503 µM). The MIC (Staphylococcus aureus) was 62.5 mg/L (≈ 252 µM), the IC50 [2] was 0.32 µM and the Ratio (Escherichia coli [3]) was 1.

Compound `C/C=C(\C)C(=O)Oc1cccnc1C(=O)Nc1nccs1` has an IC50 [1] of 4.4 µM, an IC50 [2] of 0.39 µM and a Ratio (Escherichia coli [3]) of 11.

`O=C(Nc1cccnc1C(=O)Nc1nccs1)c1ccccc1` was tested, and the IC50 [1] was 0.89 µM, the IC50 [2] was over 100 µM and the Ratio (Escherichia coli [3]) was under 0.0089.

`O=C(Nc1nccs1)c1ncccc1NC(=O)C1CCCCC1` gave an IC50 [1] of 0.87 µM, an IC50 [2] of over 100 µM and a Ratio (Escherichia coli [3]) of under 0.0087.

`CCCCCC(=O)Oc1cccnc1C(=O)Nc1nccs1` was tested, and the IC50 [1] was 1.02 µM, the IC50 [2] was 1.74 µM and the Ratio (Escherichia coli [3]) was 0.59.

`CC(=O)Oc1ccccc1C(=O)Oc1cccnc1C(=O)Nc1nccs1` was tested, and the IC50 [1] was 1.6 µM, the IC50 [2] was 15 µM and the Ratio (Escherichia coli [3]) was 0.11.

Compound `O=C(Oc1cccnc1C(=O)Nc1nccs1)c1cccc(F)c1` has an IC50 [1] of 0.95 µM, an IC50 [2] of over 100 µM and a Ratio (Escherichia coli [3]) of under 0.0095.

`O=C(Oc1cccnc1C(=O)Nc1nccs1)c1ccccc1[N+](=O)[O-]` showed an IC50 [1] of 2.1 µM, an IC50 [2] of over 100 µM and a Ratio (Escherichia coli [3]) of under 0.021.

`O=C(Oc1cccnc1C(=O)Nc1nccs1)c1ccccc1F` gave an IC50 [1] of 0.83 µM, an IC50 [2] of 16 µM and a Ratio (Escherichia coli [3]) of 0.052.

With `COc1cccc(C(=O)Oc2cccnc2C(=O)Nc2nccs2)c1[N+](=O)[O-]` the IC50 [1] was 1.7 µM, the IC50 [2] was 3.02 µM and the Ratio (Escherichia coli [3]) was 0.56.

`COc1ccccc1/C=C/C(=O)Oc1cccnc1C(=O)Nc1nccs1` was tested, and the IC50 [1] was 2.1 µM, the IC50 [2] was 9.9 µM and the Ratio (Escherichia coli [3]) was 0.21.

For `O=C(Nc1cccnc1C(=O)Nc1nccs1)c1cccc(F)c1`, the IC50 [1] was 0.71 µM, the IC50 [2] was over 100 µM and the Ratio (Escherichia coli [3]) was under 0.0071.

With `O=C(Nc1nccs1)c1ncccc1OC(=O)C1CCCCC1` the IC50 [1] was 2.39 µM, the IC50 [2] was 0.32 µM and the Ratio (Escherichia coli [3]) was 7.5.

In the case of `O=C(Nc1cccnc1C(=O)Nc1nccs1)c1ccccc1F`, the MIC (Pseudomonas aeruginosa) is reported as 250 mg/L (≈ 730 µM), the IC50 [1] is reported as 0.28 µM and the MIC (Escherichia coli [4]) is reported as 250 mg/L (≈ 730 µM). For the same compound, the MIC (Staphylococcus aureus) was 15.6 mg/L (≈ 45.6 µM), the IC50 [2] was over 100 µM and the Ratio (Escherichia coli [3]) was under 0.0028.

Work on `CCCCCC(=O)Nc1cccnc1C(=O)Nc1nccs1` yielded an IC50 [1] of 0.38 µM, an IC50 [2] of 0.62 µM and a Ratio (Escherichia coli [3]) of 0.61.

`O=C(Oc1cccnc1C(=O)Nc1nccs1)c1ccc(F)cc1` was tested, and the IC50 [1] was 1.1 µM, the IC50 [2] was 62 µM and the Ratio (Escherichia coli [3]) was 0.018.

Work on `O=C(Nc1cccnc1C(=O)Nc1nccs1)c1ccc(F)cc1` yielded an IC50 [1] of 1.36 µM, an IC50 [2] of over 100 µM and a Ratio (Escherichia coli [3]) of under 0.0136.

With `O=C(Cc1ccccc1)Oc1cccnc1C(=O)Nc1nccs1` the IC50 [1] was 0.54 µM, the IC50 [2] was 0.2 µM and the Ratio (Escherichia coli [3]) was 2.7.

For `CC(C)(C)C(=O)Nc1cccnc1C(=O)Nc1nccs1`, the IC50 [1] was 0.54 µM, the IC50 [2] was 0.34 µM and the Ratio (Escherichia coli [3]) was 1.59.

`O=C(Nc1nccs1)c1ncccc1O` was tested, and the IC50 [1] was 1.87 µM, the IC50 [2] was 4.86 µM and the Ratio (Escherichia coli [3]) was 0.38.

For `CC(C)=CCCC(=O)Nc1cccnc1C(=O)Nc1nccs1`, the IC50 [1] was 0.61 µM, the IC50 [2] was 0.31 µM and the Ratio (Escherichia coli [3]) was 2.

Compound `CCC(=O)Oc1cccnc1C(=O)Nc1nccs1` has an MIC (Pseudomonas aeruginosa) of 500 mg/L (≈ 1800 µM), an IC50 [1] of 5.4 µM and an MIC (Escherichia coli [4]) of 250 mg/L (≈ 902 µM). The MIC (Staphylococcus aureus) was 125 mg/L (≈ 451 µM), the IC50 [2] was 0.38 µM and the Ratio (Escherichia coli [3]) was 14.

In the case of `O=C(Nc1nccs1)c1ncccc1NC(=O)C(F)(F)F`, the IC50 [1] is reported as 0.34 µM, the IC50 [2] is reported as 4.92 µM and the Ratio (Escherichia coli [3]) is reported as 0.069.

In the case of `O=C(Oc1cccnc1C(=O)Nc1nccs1)c1ccc(F)c(Br)c1`, the IC50 [1] is reported as 2.5 µM, the IC50 [2] is reported as 3.4 µM and the Ratio (Escherichia coli [3]) is reported as 0.74.

`O=C(Oc1cccnc1C(=O)Nc1nccs1)c1ccccc1` was tested, and the IC50 [1] was 1.22 µM, the IC50 [2] was 1.03 µM and the Ratio (Escherichia coli [3]) was 1.2.

Compound `C/C=C(\C)C(=O)Nc1cccnc1C(=O)Nc1nccs1` has an IC50 [1] of 0.28 µM, an IC50 [2] of 10.9 µM and a Ratio (Escherichia coli [3]) of 0.026.

With `C=C(C)CC(=O)Nc1cccnc1C(=O)Nc1nccs1` the IC50 [1] was 0.15 µM, the IC50 [2] was 4.67 µM and the Ratio (Escherichia coli [3]) was 0.032.

`CC(C)(C)C(=O)Oc1cccnc1C(=O)Nc1nccs1` gave an IC50 [1] of 0.68 µM, an IC50 [2] of 0.78 µM and a Ratio (Escherichia coli [3]) of 0.87.

In the case of `Nc1cccnc1C(=O)Nc1nccs1`, the IC50 [1] is reported as 1.7 µM, the IC50 [2] is reported as 32.8 µM and the Ratio (Escherichia coli [3]) is reported as 0.052.

`O=C(Oc1cccnc1C(=O)Nc1nccs1)c1ccccc1I` gave an IC50 [1] of 1.3 µM, an IC50 [2] of 0.89 µM and a Ratio (Escherichia coli [3]) of 1.5.

`O=C(Cc1ccccc1)Nc1cccnc1C(=O)Nc1nccs1` was tested, and the IC50 [1] was 0.4 µM, the IC50 [2] was 0.82 µM and the Ratio (Escherichia coli [3]) was 0.49.

`CC(C)(C)OC(=O)Nc1cccnc1C(=O)Nc1nccs1` was tested, and the IC50 [1] was 0.18 µM, the IC50 [2] was 3.35 µM and the Ratio (Escherichia coli [3]) was 0.054.

With `O=C(Oc1cccnc1C(=O)Nc1nccs1)c1cccc([N+](=O)[O-])c1` the IC50 [1] was 0.6 µM, the IC50 [2] was over 100 µM and the Ratio (Escherichia coli [3]) was under 0.006.

For `CO[C@@H]1[C@H](OC(=O)/C=C/C=C/C=C/C=C/C(=O)O)CC[C@]2(CO2)[C@H]1[C@@]1(C)O[C@@H]1CC=C(C)C` [FUMAGILLIN], the IC50 [1] was over 100 µM and the IC50 [2] was over 100 µM.

With `COc1ccccc1C(=O)Oc1cccnc1C(=O)Nc1nccs1` the IC50 [1] was 1.7 µM, the IC50 [2] was 0.55 µM and the Ratio (Escherichia coli [3]) was 3.1.

With `CC(C)=CC(=O)Nc1cccnc1C(=O)Nc1nccs1` the IC50 [1] was 0.22 µM, the IC50 [2] was 0.77 µM and the Ratio (Escherichia coli [3]) was 0.29.
